Test results published in ChEMBL document CHEMBL5724801, “EUbOPEN Chemogenomics Library - Multiplex” (2024).
Where “and” joins values, the source holds several entries; their conditions need not be identical. Equal entries are not always repeated.

Tested on: U2OS
Test: Multiplex assay against U2OS
Type: toxicity, cell-based
Conditions: human
In short: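 Compound was added to live cells that had been stained at seeding with Hoechst33342, BioTracker Green Microtubule Cytoskeleton Dye, MitoTracker Red and Annexin V Alexa Fluor 680, and imaging followed on a CQ1 microscope at 37°C and 5% CO2. CellPathfinder machine-learning gating divided cells into Hoechst high-intensity objects or normal cells, normal cells into healthy, pyknosed or fragmented nuclei, and pyknosed cells into mitotic or apoptotic. Tubulin, mitochondrial-mass and membrane-permeability phenotypes are per cents of healthy-nucleus cells.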

[1] = 12 h, 1 µM, compound concentration 1 uM
[2] = 12 h, 10 µM, compound concentration 10 uM
[3] = 24 h, 1 µM, compound concentration 1 uM
[4] = 24 h, 10 µM, compound concentration 10 uM
[5] = 48 h, 1 µM, compound concentration 1 uM
[6] = 48 h, 10 µM, compound concentration 10 uM

In the case of `O=C(NCc1cccc(O)c1)Nc1nc(-c2ccncc2)cs1`, the “Population Apoptotic (%)” value [1] is reported as 37.74% and 30.77%, the “Population Fragmented Nuclei (%)” value [1] is reported as 4.64% and 3.9% and the “Population Healthy Nuclei (%)” value [1] is reported as 83.06% and 79.22%. The “Population Hoechst High Intensity Objects (%)” value [1] was 0% and 0.65%, the “Population Membrane Permeable-Phenotype (%)” value [1] was 0.84% and 1.64% and the “Population Mitochondria Different-Phenotype (%)” value [1] was 0.28% and 9.02%. The “Population Mitotic Cells (%)” value [1] was 62.26% and 69.23%, the “Population Normal (%)” value [1] was 100% and 99.35% and the “Population Pyknosed Nuclei (%)” value [1] was 12.3% and 16.88%. The “Population Tubulin-Different-Phenotype (%)” value [1] was 1.96% and 0%, the “Total Cell Count” value [1] was 431 and 155 and the “Population Apoptotic (%)” value [2] was 52.63% and 52.17%. The “Population Fragmented Nuclei (%)” value [2] was 2.65% and 6.96%, the “Population Healthy Nuclei (%)” value [2] was 82.23% and 73.04% and the “Population Hoechst High Intensity Objects (%)” value [2] was 0.26% and 0%. The “Population Membrane Permeable-Phenotype (%)” value [2] was 1.61% and 4.76%, the “Population Mitotic Cells (%)” value [2] was 47.37% and 47.83% and the “Population Normal (%)” value [2] was 99.74% and 100%. The “Population Pyknosed Nuclei (%)” value [2] was 15.12% and 20%, the “Population Tubulin-Different-Phenotype (%)” value [2] was 2.9% and 0% and the “Population Apoptotic (%)” value [3] was 47.5% and 43.18%. For the same compound, the “Population Fragmented Nuclei (%)” value [3] was 2.77% and 4.12%, the “Population Healthy Nuclei (%)” value [3] was 82.47% and 73.2% and the “Population Hoechst High Intensity Objects (%)” value [3] was 0%. For the same compound, the “Population Membrane Permeable-Phenotype (%)” value [3] was 1.12% and 3.52%, the “Population Mitochondria Different-Phenotype (%)” value [3] was 0% and 5.63% and the “Population Mitotic Cells (%)” value [3] was 52.5% and 56.82%. The “Population Normal (%)” value [3] was 100%, the “Population Pyknosed Nuclei (%)” value [3] was 14.76% and 22.68% and the “Population Tubulin-Different-Phenotype (%)” value [3] was 0.67% and 0%. The “Total Cell Count” value [3] was 542 and 194, the “Population Apoptotic (%)” value [4] was 44.26% and 50% and the “Population Fragmented Nuclei (%)” value [4] was 3.67% and 6.77%. The “Population Healthy Nuclei (%)” value [4] was 83.15% and 67.67%, the “Population Hoechst High Intensity Objects (%)” value [4] was 0% and the “Population Membrane Permeable-Phenotype (%)” value [4] was 1.82% and 5.56%. The “Population Mitotic Cells (%)” value [4] was 55.74% and 50%, the “Population Normal (%)” value [4] was 100% and the “Population Pyknosed Nuclei (%)” value [4] was 13.17% and 25.56%. The “Population Tubulin-Different-Phenotype (%)” value [4] was 1.82% and 1.11%, the “Population Apoptotic (%)” value [5] was 50.98% and 51.79% and the “Population Fragmented Nuclei (%)” value [5] was 4.55% and 3.91%. For the same compound, the “Population Healthy Nuclei (%)” value [5] was 84.92% and 77.85%, the “Population Hoechst High Intensity Objects (%)” value [5] was 0.1% and 0% and the “Population Membrane Permeable-Phenotype (%)” value [5] was 0.12% and 2.09%. The “Population Mitochondria Different-Phenotype (%)” value [5] was 0% and 3.35%, the “Population Mitotic Cells (%)” value [5] was 49.02% and 48.21% and the “Population Normal (%)” value [5] was 99.9% and 100%. The “Population Pyknosed Nuclei (%)” value [5] was 10.54% and 18.24%, the “Population Tubulin-Different-Phenotype (%)” value [5] was 1.22% and 1.26% and the “Population Apoptotic (%)” value [6] was 60.92% and 61.11%. The “Population Fragmented Nuclei (%)” value [6] was 2.84% and 9.2%, the “Population Healthy Nuclei (%)” value [6] was 84.18% and 68.71% and the “Population Hoechst High Intensity Objects (%)” value [6] was 0%. The “Population Membrane Permeable-Phenotype (%)” value [6] was 1.6% and 6.25%, the “Population Mitochondria Different-Phenotype (%)” value [6] was 0% and 18.75% and the “Population Mitotic Cells (%)” value [6] was 39.08% and 38.89%. For the same compound, the “Population Normal (%)” value [6] was 100%, the “Population Pyknosed Nuclei (%)” value [6] was 12.99% and 22.09% and the “Population Tubulin-Different-Phenotype (%)” value [6] was 1.24% and 0.89%.
For `Cc1cc(C)cc(C(=O)NOCCCCCC(=O)NO)c1`, the “Population Apoptotic (%)” value [1] was 33.33% and 45.83%, the “Population Fragmented Nuclei (%)” value [1] was 2.19% and 1.16% and the “Population Healthy Nuclei (%)” value [1] was 82.02% and 84.97%. For the same compound, the “Population Hoechst High Intensity Objects (%)” value [1] was 0%, the “Population Membrane Permeable-Phenotype (%)” value [1] was 0.53% and 4.08% and the “Population Mitochondria Different-Phenotype (%)” value [1] was 0.27% and 4.08%. The “Population Mitotic Cells (%)” value [1] was 66.67% and 54.17%, the “Population Normal (%)” value [1] was 100% and the “Population Pyknosed Nuclei (%)” value [1] was 15.79% and 13.87%. For the same compound, the “Population Tubulin-Different-Phenotype (%)” value [1] was 0.8% and 1.36%, the “Total Cell Count” value [1] was 456 and 173 and the “Population Apoptotic (%)” value [2] was 27.78% and 30.23%. The “Population Fragmented Nuclei (%)” value [2] was 2.46% and 2.56%, the “Population Healthy Nuclei (%)” value [2] was 79.85% and 69.87% and the “Population Hoechst High Intensity Objects (%)” value [2] was 0%. For the same compound, the “Population Membrane Permeable-Phenotype (%)” value [2] was 1.23% and 4.59%, the “Population Mitochondria Different-Phenotype (%)” value [2] was 0.31% and 9.17% and the “Population Mitotic Cells (%)” value [2] was 72.22% and 69.77%. The “Population Normal (%)” value [2] was 100%, the “Population Pyknosed Nuclei (%)” value [2] was 17.69% and 27.56% and the “Population Tubulin-Different-Phenotype (%)” value [2] was 2.46% and 1.83%. For the same compound, the “Total Cell Count” value [2] was 407 and 156, the “Population Apoptotic (%)” value [3] was 42.11% and 38.46% and the “Population Fragmented Nuclei (%)” value [3] was 5.65% and 5.61%. The “Population Healthy Nuclei (%)” value [3] was 59.88% and 61.22%, the “Population Hoechst High Intensity Objects (%)” value [3] was 0% and the “Population Membrane Permeable-Phenotype (%)” value [3] was 0.67% and 1.67%. The “Population Mitochondria Different-Phenotype (%)” value [3] was 0.34% and 5%, the “Population Mitotic Cells (%)” value [3] was 57.89% and 61.54% and the “Population Normal (%)” value [3] was 100%. For the same compound, the “Population Pyknosed Nuclei (%)” value [3] was 34.48% and 33.16%, the “Population Tubulin-Different-Phenotype (%)” value [3] was 3.37% and 1.67% and the “Total Cell Count” value [3] was 496 and 196. The “Population Apoptotic (%)” value [4] was 36.05% and 42.86%, the “Population Fragmented Nuclei (%)” value [4] was 8.75% and 10% and the “Population Healthy Nuclei (%)” value [4] was 30.26% and 41.88%. For the same compound, the “Population Hoechst High Intensity Objects (%)” value [4] was 0%, the “Population Membrane Permeable-Phenotype (%)” value [4] was 0.78% and 10.45% and the “Population Mitochondria Different-Phenotype (%)” value [4] was 0% and 4.48%. The “Population Mitotic Cells (%)” value [4] was 63.95% and 57.14%, the “Population Normal (%)” value [4] was 100% and the “Population Pyknosed Nuclei (%)” value [4] was 60.99% and 48.12%. For the same compound, the “Population Tubulin-Different-Phenotype (%)” value [4] was 3.12% and 11.94%, the “Total Cell Count” value [4] was 423 and 160 and the “Population Apoptotic (%)” value [5] was 77.2% and 80.52%. The “Population Fragmented Nuclei (%)” value [5] was 9.29% and 8.45%, the “Population Healthy Nuclei (%)” value [5] was 55.56% and 55.4% and the “Population Hoechst High Intensity Objects (%)” value [5] was 0.18% and 0%. For the same compound, the “Population Membrane Permeable-Phenotype (%)” value [5] was 4.92% and 7.63%, the “Population Mitochondria Different-Phenotype (%)” value [5] was 0.66% and 5.93% and the “Population Mitotic Cells (%)” value [5] was 22.8% and 19.48%. The “Population Normal (%)” value [5] was 99.82% and 100%, the “Population Pyknosed Nuclei (%)” value [5] was 35.15% and 36.15% and the “Population Tubulin-Different-Phenotype (%)” value [5] was 6.89% and 8.47%. For the same compound, the “Total Cell Count” value [5] was 550 and 213, the “Population Apoptotic (%)” value [6] was 79.12% and 92.94% and the “Population Fragmented Nuclei (%)” value [6] was 3.39% and 4.58%. For the same compound, the “Population Healthy Nuclei (%)” value [6] was 31.59% and 39.87%, the “Population Hoechst High Intensity Objects (%)” value [6] was 0% and the “Population Membrane Permeable-Phenotype (%)” value [6] was 15.7% and 31.15%. The “Population Mitochondria Different-Phenotype (%)” value [6] was 0.83% and 3.28%, the “Population Mitotic Cells (%)” value [6] was 20.88% and 7.06% and the “Population Normal (%)” value [6] was 100%. The “Population Pyknosed Nuclei (%)” value [6] was 65.01% and 55.56%, the “Population Tubulin-Different-Phenotype (%)” value [6] was 44.63% and 32.79% and the “Total Cell Count” value [6] was 383 and 153.
